These results are taken from ChEMBL document CHEMBL4706580, “4-Amino-1,2,4-triazole-3-thione-derived Schiff bases as metallo-β-lactamase inhibitors” (Eur J Med Chem, 2020).

Active and inactive are the calls of the source. The calls are words filed in the database; no cut-off is given here.

Assay [1] is described as follows: Inhibition of beta-lactamase NDM1 (unknown origin) expressed in Escherichia coli BL21(DE3) using cefotaxime/nitrocefin as substrate by measuring substrate hydrolysis at 100 uM by spectrophotometric analysis.
Assay [2] is described as follows: Inhibition of beta-lactamase VIM-2 (unknown origin) expressed in Escherichia coli LZ2310 assessed as potentiation of cefoxitin antibacterial activity by measuring cefoxitin induced diameter of inhibition zone at 40 uM incubated for 18 hrs by disk diffusion method (reference value: 14 mm). Summed up: (§1)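 Efflux-deficient E. coli LZ2310 (NorE, MdfA, AcrA knocked out) carrying pLB-II with the cloned MBL gene. Mueller-Hinton, CLSI disk diffusion; antibiotic disks (30 µg cefoxitin for VIM-2, 10 µg ampicillin for VIM-4, 30 µg ceftazidime for NDM-1/IMP-1) loaded with inhibitor in DMSO (≤15 µL). Zone diameter after 18 h, 35 ± 1 °C; DMSO and 220 µg EDTA controls. Triplicate.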
For orientation: A growth-free zone around the sample is the usual read-out of agar diffusion tests.

Assay [3] deals with Hydroxyacylglutathione hydrolase (Homo sapiens). Briefly: Inhibition of human Glyoxalase II expressed in Escherichia coli BL21 (DE3).
Assay [4] in a line: Inhibition of beta-lactamase L1 (unknown origin) expressed in Escherichia coli BL21(DE3) using nitrocefin as substrate by measuring substrate hydrolysis preincubated for 30 mins by spectrophotometric analysis. The essentials: (§2)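 Enzyme 0.2–0.8 nM in 25 mM HEPES pH 7.5 with 50 μM ZnCl2 final, pre-incubated 30 min at 21 °C with inhibitor (100 μM screen). Nitrocefin 100 μM final, read at 482 nm, 30 °C. Residual activity vs three uninhibited samples; Ki (1–100 μM inhibitor) from Hanes linearization, competitive model. Triplicate.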

A short description of assay [5]: Inhibition of beta-lactamase VIM2 (unknown origin) expressed in Escherichia coli BL21(DE3) using imipenem as substrate by measuring substrate hydrolysis by spectrophotometric analysis. Summed up: (§3)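 Purified enzyme (overproduced in E. coli BL21(DE3), pET-9a; ion-exchange and gel filtration), 1-70 nM final. Reporter substrate 150 μM imipenem, read at 300 nm, 30 °C, 50 mM HEPES pH 7.5. Single-point screen at 100 or 200 μM; Ki from v0/vi vs [I] (0.5–1,000 μM final) assuming competitive inhibition, or Dixon plot. Triplicate.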

The nature of assay [6]: Inhibition of beta-lactamase VIM4 (unknown origin) expressed in Escherichia coli BL21(DE3) using imipenem as substrate by measuring substrate hydrolysis by spectrophotometric analysis. The essentials:
as §3

Assay [7] can be described thus: Inhibition of beta-lactamase VIM-4 (unknown origin) expressed in Escherichia coli LZ2310 assessed as potentiation of ampicillin antibacterial activity by measuring ampicillin induced diameter of inhibition zone at 40 uM incubated for 18 hrs by disk diffusion method (reference value: 6 mm). The essentials:
as §1

A short description of assay [8]: Inhibition of beta-lactamase NDM1 (unknown origin) expressed in Escherichia coli BL21(DE3) using cefotaxime/nitrocefin as substrate by measuring substrate hydrolysis at 200 uM by spectrophotometric analysis.
A short description of assay [9]: Inhibition of beta-lactamase CphA (unknown origin) expressed in Escherichia coli BL21(DE3) using imipenem as substrate by measuring substrate hydrolysis by spectrophotometric analysis. The essentials: (§4)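 Enzyme 0.2–0.8 nM in 15 mM cacodylate pH 6.5, no added zinc, pre-incubated 30 min at 21 °C with inhibitor (100 μM screen). Imipenem substrate added from 10 mM stock; hydrolysis at 300 nm, 30 °C. Residual activity vs three uninhibited samples; Ki (1–100 μM inhibitor) by Hanes linearization, competitive model. Triplicate.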

Assay [10] can be described thus: Binding affinity to beta-lactamase VIM-2 expressed in Escherichia coli BL21(DE3) assessed as dissociation constant at 25 degC by isothermal titration calorimetry. Summed up:
(§5)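 VIM-2 (19 μM) in 10 mM HEPES-NaOH, 0.15 M NaCl, 50 μM ZnSO4, pH 7.5, DMSO matched to ligand (1-2% final). One 0.5 μl then 19 × 2 μl injections of compound (200-400 μM), 150 s apart, 25 °C. Buffer dilution heats subtracted; nonlinear least-squares fit for n, Ka, ΔH; compound concentration adjusted in fitting so n ≈ 1.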

Assay [11] is described as follows: Binding affinity to beta-lactamase VIM-2 expressed in Escherichia coli BL21(DE3) assessed as change in enthalpy at 25 degC by isothermal titration calorimetry. Summed up: as §5
A short description of assay [12]: Binding affinity to beta-lactamase VIM-2 expressed in Escherichia coli BL21(DE3) assessed as change in entropy at 25 degC by isothermal titration calorimetry. Summed up: as §5
For orientation: Isothermal titration calorimetry measures the heat released or taken up as one component is titrated into another.

Assay [13] is described as follows: Inhibition of beta-lactamase NDM1 (unknown origin) expressed in Escherichia coli BL21(DE3) using cefotaxime/nitrocefin as substrate by measuring substrate hydrolysis by spectrophotometric analysis. Summed up:
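His-tagged enzyme from E. coli BL21(DE3) pET-15b, affinity-purified, 1-70 nM final. Reporter substrate 120 μM cefotaxime (260 nm) or 100 μM nitrocefin (482 nm), 30 °C, 50 mM HEPES pH 7.5. Inhibitor 0.5–1,000 μM final; competitive Ki from v0/vi vs [I] slope or Dixon plot. Triplicate.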

A short description of assay [14]: Binding affinity to beta-lactamase VIM-2 expressed in Escherichia coli BL21(DE3) assessed as association constant at 25 degC by isothermal titration calorimetry. Summed up: as §5
Assay [15] can be described thus: Inhibition of beta-lactamase IMP-1 (unknown origin) expressed in Escherichia coli BL21(DE3) using imipenem as substrate by measuring substrate hydrolysis at 100 uM by spectrophotometric analysis. Summed up: as §3
Assay [16] is described as follows: Inhibition of beta-lactamase IMP-1 (unknown origin) expressed in Escherichia coli BL21(DE3) using imipenem as substrate by measuring substrate hydrolysis at 200 uM by spectrophotometric analysis. The essentials: as §3
The nature of assay [17]: Binding affinity to beta-lactamase VIM-2 expressed in Escherichia coli BL21(DE3) assessed as Gibbs free energy at 25 degC by isothermal titration calorimetry. The essentials:
as §5

Assay [18] is described as follows: Inhibition of beta-lactamase L1 (unknown origin) expressed in Escherichia coli BL21(DE3) using nitrocefin as substrate by measuring substrate hydrolysis at 100 uM preincubated for 30 mins by spectrophotometric analysis. Summed up:
as §2

Assay [19] in a line: Inhibition of beta-lactamase VIM2 (unknown origin) expressed in Escherichia coli BL21(DE3) using imipenem as substrate by measuring substrate hydrolysis at 200 uM by spectrophotometric analysis. Summed up:
as §3

Assay [20] can be described thus: Inhibition of beta-lactamase VIM2 (unknown origin) expressed in Escherichia coli BL21(DE3) using imipenem as substrate by measuring substrate hydrolysis at 100 uM by spectrophotometric analysis. The essentials:
as §3

A short description of assay [21]: Inhibition of beta-lactamase NDM-1 (unknown origin) expressed in Escherichia coli LZ2310 assessed as potentiation of ceftazidime antibacterial activity by measuring ceftazidime induced diameter of inhibition zone at 80 uM incubated for 18 hrs by disk diffusion method (reference value: 15 mm). The essentials: as §1
The nature of assay [22]: Inhibition of beta-lactamase IMP-1 (unknown origin) expressed in Escherichia coli LZ2310 assessed as potentiation of ceftazidime antibacterial activity by measuring ceftazidime induced diameter of inhibition zone at 40 uM incubated for 18 hrs by disk diffusion method (reference value: 9 mm). Summed up: as §1
Assay [23] in a line: Inhibition of beta-lactamase IMP-1 (unknown origin) expressed in Escherichia coli BL21(DE3) using imipenem as substrate by measuring substrate hydrolysis by spectrophotometric analysis. Summed up:
as §3

The nature of assay [24]: Inhibition of beta-lactamase VIM-2 (unknown origin) expressed in Escherichia coli LZ2310 assessed as potentiation of cefoxitin antibacterial activity by measuring cefoxitin induced diameter of inhibition zone at 80 uM incubated for 18 hrs by disk diffusion method (reference value: 14 mm). Summed up: as §1
Assay [25] can be described thus: Inhibition of beta-lactamase L1 (unknown origin) expressed in Escherichia coli BL21(DE3) using nitrocefin as substrate by measuring substrate hydrolysis at 200 uM preincubated for 30 mins by spectrophotometric analysis.
Assay [26] can be described thus: Inhibition of beta-lactamase VIM-2 (unknown origin) expressed in Escherichia coli XL-1 assessed as potentiation of cefoxitin antibacterial activity by measuring cefoxitin induced diameter of inhibition zone at 320 uM incubated for 18 hrs by disk diffusion method (reference value: 8 mm). Summed up:
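Wild-type efflux E. coli XL-1 Blue transformed with pLB-II-VIM-2. Mueller-Hinton disk diffusion per CLSI, 30 µg cefoxitin disks loaded with inhibitor dissolved in DMSO (≤15 µL). Growth-inhibition zone measured after 18 h at 35 ± 1 °C; DMSO negative and 220 µg EDTA positive controls. Triplicate.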

A short description of assay [27]: Inhibition of beta-lactamase VIM-2 (unknown origin) expressed in Escherichia coli LZ2310 assessed as potentiation of cefoxitin antibacterial activity by measuring cefoxitin induced diameter of inhibition zone at 320 uM incubated for 18 hrs by disk diffusion method (reference value: 14 mm). Summed up: as §1
Assay [28] can be described thus: Inhibition of beta-lactamase IMP-1 (unknown origin) expressed in Escherichia coli LZ2310 assessed as potentiation of ceftazidime antibacterial activity by measuring ceftazidime induced diameter of inhibition zone at 320 uM incubated for 18 hrs by disk diffusion method (reference value: 9 mm). Summed up: as §1
The nature of assay [29]: Inhibition of beta-lactamase CphA (unknown origin) expressed in Escherichia coli BL21(DE3) using imipenem as substrate by measuring substrate hydrolysis at 100 uM by spectrophotometric analysis. The essentials:
as §4

Assay [30] is described as follows: Inhibition of beta-lactamase NDM-1 (unknown origin) expressed in Escherichia coli LZ2310 assessed as potentiation of ceftazidime antibacterial activity by measuring ceftazidime induced diameter of inhibition zone at 40 uM incubated for 18 hrs by disk diffusion method (reference value: 15 mm). Summed up:
as §1

Assay [31] in a line: Inhibition of beta-lactamase CphA (unknown origin) expressed in Escherichia coli BL21(DE3) using imipenem as substrate by measuring substrate hydrolysis at 200 uM by spectrophotometric analysis.

For `Cc1ccccc1-c1n[nH]c(=S)n1/N=C/c1ccc(O)cc1O`, the inhibition result in assay [1] and in assay [8] was “inactive” in each case. The results for the inhibition zone (IZ) in assay [2] and in [7] were 14 mm and 6 mm, respectively. In assay [3], inhibition was half-maximal at 19 µM (IC50). Also, the Ki (as a rule, the dissociation constant of the complex between target and ligand, obtained from inhibition or displacement) in [4] was 31 µM; in [5], 7 µM; in [6] it was 0.4 µM; in assay [9], 62 µM.

Consider `O=C(O)c1ccccc1/C=N/n1c(-c2ccccc2)n[nH]c1=S`, for which the inhibition zone (IZ) in [2] worked out at 20 mm. Besides, half-maximal inhibition in assay [3] (IC50) required 25.5 µM. Further, the equilibrium dissociation constant (Kd) – broadly, a measure of binding affinity in units of concentration – in assay [10] was determined as 0.519 µM. Also, the deltaH in assay [11] is -3.6 kcal/mol. The inhibitory constant (Ki) was found to be 5 µM in [4]; 2.7 µM in assay [5]; 1.4 µM in assay [6]; 38 µM in [13]; 58 µM in assay [9]. The -TdeltaS in assay [12] came to 4.9 kcal/mol. In addition, the Ka in [14] is 1.9 10^6/M. The inhibition result in [15] and in [16] was “inactive” each time. For the same molecule, the deltaG in assay [17] was -8.5 kcal/mol.

Regarding `O=C(O)c1ccccc1/C=N/n1c(-c2ccc(Cl)cc2)n[nH]c1=S`, in assay [18], the inhibition (commonly the drop in the measured response relative to a control, in per cent) turned out to be 60%. Besides, the values for the Ki in assay [6] and in assay [13] were 7 µM and 7.6 µM, respectively. The inhibition entry in [15], in assay [19], in assay [16] and in assay [20] was “inactive” in each case. Moreover, the inhibition zone (IZ) in [21] stood at 15 mm.

For `Cc1ccccc1-c1n[nH]c(=S)n1/N=C/c1ccc(OCc2ccccc2)cc1`, the inhibition entry in assay [1], in assay [19], in [20] and in [8] was “inactive” throughout. Also, inhibition in assay [3] was half-maximal at 5.9 µM (IC50). Besides, the Ki in [4] came out at 12 µM; in assay [6], 2.1 µM; in [23] it was 0.3 µM; in [9], 22 µM. The inhibition zone (IZ) in [22] was 9 mm; in assay [7], 6 mm.

Take `Oc1ccc(/C=N/n2c(-c3ccccc3-c3ccccc3)n[nH]c2=S)c(O)c1`: the inhibition entry in assay [18] and in assay [25] was “inactive” throughout. Besides, the inhibitory constant (Ki) in [5] was found to be 4.5 µM; in [6], 9 µM; in [13], 6.4 µM; in assay [23], 12 µM. Also, the inhibition zone (IZ) stood at 14 mm in assay [24] and 15 mm in assay [21].

With `O=C(O)c1ccccc1/C=N/n1c(-c2ccccc2O)n[nH]c1=S`, the inhibition entry in assay [1], in [15], in assay [16] and in [8] was “inactive” each time. This molecule displayed an inhibition in assay [18] of 40%. The inhibition constant Ki worked out at 2.2 µM in [5] and 3 µM in assay [6]. Also, the inhibition zone (IZ) in [26] is 10 mm; in [27], 17 mm; in [28] it was 12 mm.

As to `O=C(O)c1ccccc1/C=N/n1c(-c2ccc3ccccc3c2)n[nH]c1=S`, the inhibition zone (IZ) amounted to 15 mm in assay [2], 9 mm in assay [22] and 15 mm in assay [30]. In addition, the half-inhibitory concentration (IC50) (usually the point on the concentration scale where inhibition reaches its midpoint) in assay [3] amounted to 13.2 µM. For the same molecule, the Kd in assay [10] was 0.713 µM. Besides, the deltaH in [11] was -3.3 kcal/mol. Besides, the Ki worked out at 4.62 µM in [4]; 0.7 µM in assay [5]; 0.4 µM in assay [6]; 2.3 µM in assay [13]; 10.6 µM in assay [23]. In [12], the -TdeltaS was determined as 5.1 kcal/mol. For the same molecule, in assay [14], the Ka is 1.4 10^6/M. Further, in assay [17], the deltaG was -8.4 kcal/mol. Moreover, the inhibition entry in [29] and in [31] was “inactive” throughout.
